System: HEK-293T
Test: Multiplex assay against HEK293T;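 as to Population Tubulin-Different-Phenotype (%): share of the cells with healthy nuclei that show this phenotype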
Format: toxicity, cell-based
Details: human
Outline: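 Per cents of healthy-nucleus cells form the tubulin, mitochondrial-mass and membrane-permeability phenotype values. Live cells were stained at seeding with Hoechst33342, BioTracker Green Microtubule Cytoskeleton Dye, MitoTracker Red and Annexin V Alexa Fluor 680. After compound addition they were imaged on a CQ1 microscope at 37°C and 5% CO2, and CellPathfinder machine-learning gating split them into Hoechst high-intensity objects or normal cells, normal cells into healthy, pyknosed or fragmented nuclei, and pyknosed cells into mitotic or apoptotic.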

[1] = 12 h, 1 µM, compound concentration 1 uM, replicate 1
[2] = 12 h, 1 µM, compound concentration 1 uM, replicate 2
[3] = 12 h, 10 µM, compound concentration 10 uM, replicate 1
[4] = 12 h, 10 µM, compound concentration 10 uM, replicate 2
[5] = 24 h, 1 µM, compound concentration 1 uM, replicate 1
[6] = 24 h, 1 µM, compound concentration 1 uM, replicate 2
[7] = 24 h, 10 µM, compound concentration 10 uM, replicate 1
[8] = 24 h, 10 µM, compound concentration 10 uM, replicate 2
[9] = 48 h, 1 µM, compound concentration 1 uM, replicate 1
[10] = 48 h, 1 µM, compound concentration 1 uM, replicate 2
[11] = 48 h, 10 µM, compound concentration 10 uM, replicate 1
[12] = 48 h, 10 µM, compound concentration 10 uM, replicate 2

CCc1cccc(CC)c1NC(=O)c1nn(C)c2c1CCc1cnc(Nc3ccc(C(=O)NC4CCN(C)CC4)cc3OC(F)(F)F)nc1-2
Population Apoptotic (%) [1]: 66% | Population Fragmented Nuclei (%) [1]: 8% | Population Healthy Nuclei (%) [1]: 46% | Population Hoechst High Intensity Objects (%) [1]: 11% | Population Membrane Permeable-Phenotype (%) [1]: 3% | Population Mitochondria Different-Phenotype (%) [1]: 93% | Population Mitotic Cells (%) [1]: 33% | Population Normal (%) [1]: 88% | Population Pyknosed Nuclei (%) [1]: 45% | Population Tubulin-Different-Phenotype (%) [1]: 68% | Total Cell Count [1]: 312 | Population Apoptotic (%) [2]: 28% | Population Fragmented Nuclei (%) [2]: 4% | Population Healthy Nuclei (%) [2]: 39% | Population Hoechst High Intensity Objects (%) [2]: 4% | Population Membrane Permeable-Phenotype (%) [2]: 2% | Population Mitochondria Different-Phenotype (%) [2]: 57% | Population Mitotic Cells (%) [2]: 71% | Population Normal (%) [2]: 95% | Population Pyknosed Nuclei (%) [2]: 56% | Population Tubulin-Different-Phenotype (%) [2]: 62% | Total Cell Count [2]: 251 | Population Apoptotic (%) [3]: 80% | Population Fragmented Nuclei (%) [3]: 11% | Population Healthy Nuclei (%) [3]: 31% | Population Hoechst High Intensity Objects (%) [3]: 11% | Population Membrane Permeable-Phenotype (%) [3]: 0% | Population Mitochondria Different-Phenotype (%) [3]: 98% | Population Mitotic Cells (%) [3]: 19% | Population Normal (%) [3]: 88% | Population Pyknosed Nuclei (%) [3]: 57% | Population Tubulin-Different-Phenotype (%) [3]: 98% | Total Cell Count [3]: 300 | Population Apoptotic (%) [4]: 73% | Population Fragmented Nuclei (%) [4]: 4% | Population Healthy Nuclei (%) [4]: 16% | Population Hoechst High Intensity Objects (%) [4]: 7% | Population Membrane Permeable-Phenotype (%) [4]: 4% | Population Mitochondria Different-Phenotype (%) [4]: 86% | Population Mitotic Cells (%) [4]: 26% | Population Normal (%) [4]: 92% | Population Pyknosed Nuclei (%) [4]: 78% | Population Tubulin-Different-Phenotype (%) [4]: 86% | Total Cell Count [4]: 152 | Population Apoptotic (%) [5]: 63% | Population Fragmented Nuclei (%) [5]: 10% | Population Healthy Nuclei (%) [5]: 53% | Population Hoechst High Intensity Objects (%) [5]: 10% | Population Membrane Permeable-Phenotype (%) [5]: 1% | Population Mitochondria Different-Phenotype (%) [5]: 84% | Population Mitotic Cells (%) [5]: 36% | Population Normal (%) [5]: 89% | Population Pyknosed Nuclei (%) [5]: 36% | Population Tubulin-Different-Phenotype (%) [5]: 56% | Total Cell Count [5]: 342 | Population Apoptotic (%) [6]: 25% | Population Fragmented Nuclei (%) [6]: 2% | Population Healthy Nuclei (%) [6]: 59% | Population Hoechst High Intensity Objects (%) [6]: 4% | Population Membrane Permeable-Phenotype (%) [6]: 3% | Population Mitochondria Different-Phenotype (%) [6]: 52% | Population Mitotic Cells (%) [6]: 74% | Population Normal (%) [6]: 95% | Population Pyknosed Nuclei (%) [6]: 38% | Population Tubulin-Different-Phenotype (%) [6]: 55% | Total Cell Count [6]: 287 | Population Apoptotic (%) [7]: 74% | Population Fragmented Nuclei (%) [7]: 12% | Population Healthy Nuclei (%) [7]: 42% | Population Hoechst High Intensity Objects (%) [7]: 10% | Population Membrane Permeable-Phenotype (%) [7]: 4% | Population Mitochondria Different-Phenotype (%) [7]: 98% | Population Mitotic Cells (%) [7]: 25% | Population Normal (%) [7]: 89% | Population Pyknosed Nuclei (%) [7]: 45% | Population Tubulin-Different-Phenotype (%) [7]: 98% | Total Cell Count [7]: 342 | Population Apoptotic (%) [8]: 93% | Population Fragmented Nuclei (%) [8]: 6% | Population Healthy Nuclei (%) [8]: 32% | Population Hoechst High Intensity Objects (%) [8]: 5% | Population Membrane Permeable-Phenotype (%) [8]: 0% | Population Mitochondria Different-Phenotype (%) [8]: 93% | Population Mitotic Cells (%) [8]: 6% | Population Normal (%) [8]: 94% | Population Pyknosed Nuclei (%) [8]: 61% | Population Tubulin-Different-Phenotype (%) [8]: 91% | Total Cell Count [8]: 158 | Population Apoptotic (%) [9]: 43% | Population Fragmented Nuclei (%) [9]: 14% | Population Healthy Nuclei (%) [9]: 59% | Population Hoechst High Intensity Objects (%) [9]: 12% | Population Membrane Permeable-Phenotype (%) [9]: 0% | Population Mitochondria Different-Phenotype (%) [9]: 57% | Population Mitotic Cells (%) [9]: 56% | Population Normal (%) [9]: 87% | Population Pyknosed Nuclei (%) [9]: 26% | Population Tubulin-Different-Phenotype (%) [9]: 46% | Total Cell Count [9]: 417 | Population Apoptotic (%) [10]: 27% | Population Fragmented Nuclei (%) [10]: 7% | Population Healthy Nuclei (%) [10]: 69% | Population Hoechst High Intensity Objects (%) [10]: 3% | Population Membrane Permeable-Phenotype (%) [10]: 2% | Population Mitochondria Different-Phenotype (%) [10]: 32% | Population Mitotic Cells (%) [10]: 72% | Population Normal (%) [10]: 96% | Population Pyknosed Nuclei (%) [10]: 23% | Population Tubulin-Different-Phenotype (%) [10]: 43% | Total Cell Count [10]: 410 | Population Apoptotic (%) [11]: 84% | Population Fragmented Nuclei (%) [11]: 14% | Population Healthy Nuclei (%) [11]: 52% | Population Membrane Permeable-Phenotype (%) [11]: 3% | Population Mitochondria Different-Phenotype (%) [11]: 94% | Population Mitotic Cells (%) [11]: 15% | Population Pyknosed Nuclei (%) [11]: 32% | Population Tubulin-Different-Phenotype (%) [11]: 88% | Total Cell Count [11]: 339 | Population Apoptotic (%) [12]: 91% | Population Fragmented Nuclei (%) [12]: 8% | Population Healthy Nuclei (%) [12]: 38% | Population Hoechst High Intensity Objects (%) [12]: 13% | Population Membrane Permeable-Phenotype (%) [12]: 6% | Population Mitochondria Different-Phenotype (%) [12]: 93% | Population Mitotic Cells (%) [12]: 8% | Population Normal (%) [12]: 86% | Population Pyknosed Nuclei (%) [12]: 52% | Population Tubulin-Different-Phenotype (%) [12]: 86% | Total Cell Count [12]: 173

Reference: ChEMBL document CHEMBL4689842, “EUbOPEN Chemogenomics Library wave 1” (2021)
